The results in this text go back to ChEMBL document CHEMBL4406880, “Design, synthesis, and bioactivity of dihydropyrimidine derivatives as kinesin spindle protein inhibitors” (Bioorg Med Chem, 2019).

Molecules are shown by their SMILES.

Assay type in all cases: functional
The subject of one test is A549. The test can be described thus: Growth inhibition of human A549/ATCC cells assessed as growth percentage at 10 uM incubated for 48 hrs by sulforhodamine B assay relative to control. The conditions noted are these: A549, 48 h, read-out: Activity. The gist of the method:
(§1)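 NCI-60 one-dose screen: cells in RPMI 1640 with 5% FBS and 2 mM L-glutamine, plated at 5,000–40,000 cells/well and preincubated 24 h at 37 °C, 5% CO2. Compound is added from a DMSO stock to a final 10 µM and incubated 48 h. Cells are TCA-fixed and stained with sulforhodamine B, read at 515 nm. Output is % growth versus untreated control, with a time-zero plate.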
On the technique in general: In SRB staining, fixed cells bind dye roughly in proportion to their protein.

The test system of a further test is K562. Put plainly: Growth inhibition of human K562 cells assessed as growth percentage at 10 uM incubated for 48 hrs by sulforhodamine B assay relative to control. The conditions noted are these: K562, 48 h, read-out: Activity. The gist of the method: (§2)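 NCI-60 one-dose screen. Cells in RPMI 1640 with 5% FBS and 2 mM L-glutamine, seeded at 5,000–40,000 cells/well according to doubling time, and preincubated overnight at 37 °C, 5% CO2. A time-zero plate was TCA-fixed at drug addition. Compound from DMSO stock, final 10 µM, 48 h; DMSO vehicle controls. Fixation with TCA, 10% final (16% for suspension cells). SRB stain, Tris solubilization, A515. Result given as % growth versus untreated cells.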

The subject of a further test is HL-60(TB). Put plainly: Growth inhibition of human HL-60(TB) cells assessed as growth percentage at 10 uM incubated for 48 hrs by sulforhodamine B assay relative to control. The conditions noted are these: HL-60, 48 h, read-out: Activity. The essentials:
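NCI-60 single-dose screen. Cells in RPMI 1640 with 5% FBS and 2 mM L-glutamine are plated at 5,000–40,000 cells/well and preincubated overnight at 37 °C, 5% CO2. Compound is added from a DMSO stock at 10 µM final for 48 h. Cells are TCA-fixed (suspension cells 16% final) and stained with SRB. Absorbance is read at 515 nm, and percentage growth is calculated against untreated controls with a time-zero plate.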

For another test, the system named is COLO 205. The test can be described thus: Growth inhibition of human COLO205 cells assessed as growth percentage at 10 uM incubated for 48 hrs by sulforhodamine B assay relative to control. The conditions noted are these: COLO 205, 48 h, read-out: Activity. The essentials: as §1
The next test has as its system HCC 2998. Put plainly: Growth inhibition of human HCC2998 cells assessed as growth percentage at 10 uM incubated for 48 hrs by sulforhodamine B assay relative to control. The conditions noted are these: HCC 2998, 48 h, read-out: Activity. The essentials:
as §1

The subject of the next test is HCT-116. The test can be described thus: Growth inhibition of human HCT116 cells assessed as growth percentage at 10 uM incubated for 48 hrs by sulforhodamine B assay relative to control. As to conditions: HCT-116, 48 h, read-out: Activity. The gist of the method: as §1
Another test deals with HCT-15. Put plainly: Growth inhibition of human HCT15 cells assessed as growth percentage at 10 uM incubated for 48 hrs by sulforhodamine B assay relative to control. As to conditions: HCT-15, 48 h, read-out: Activity. The gist of the method: as §1
For the next test, the system named is HT-29. The test can be described thus: Growth inhibition of human HT-29 cells assessed as growth percentage at 10 uM incubated for 48 hrs by sulforhodamine B assay relative to control. The conditions noted are these: HT-29, 48 h, read-out: Activity. The essentials: as §2
Another test has as its system KM12. Put plainly: Growth inhibition of human KM12 cells assessed as growth percentage at 10 uM incubated for 48 hrs by sulforhodamine B assay relative to control. As to conditions: KM12, 48 h, read-out: Activity. The gist of the method: as §2
Another test relates to SW-620. The test can be described thus: Growth inhibition of human SW620 cells assessed as growth percentage at 10 uM incubated for 48 hrs by sulforhodamine B assay relative to control. The conditions noted are these: SW-620, 48 h, read-out: Activity. The gist of the method:
(§3)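 NCI-60 single-dose screen. Cells were grown in RPMI 1640 with 5% FBS and 2 mM L-glutamine and plated at 5,000–40,000 cells/well. After an overnight preincubation at 37 °C in 5% CO2, compound was added at a final 10 µM from a DMSO stock, with DMSO/PBS controls. After 48 h, cells were TCA-fixed and stained with 0.4% SRB, and absorbance was read at 515 nm. Growth is given as a percentage of untreated control.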

The subject of the next test is SF-295. Put plainly: Growth inhibition of human SF295 cells assessed as growth percentage at 10 uM incubated for 48 hrs by sulforhodamine B assay relative to control. As to conditions: SF-295, 48 h, read-out: Activity. The gist of the method:
as §3

The test system of the next test is U-251. Put plainly: Growth inhibition of human U251 cells assessed as growth percentage at 10 uM incubated for 48 hrs by sulforhodamine B assay relative to control. As to conditions: U-251, 48 h, read-out: Activity. The gist of the method:
as §3

The subject of another test is LOX IMVI. Put plainly: Growth inhibition of human LOXIMVI cells assessed as growth percentage at 10 uM incubated for 48 hrs by sulforhodamine B assay relative to control. The conditions noted are these: read-out: Activity. The gist of the method: as §2
The next test relates to SK-MEL-28. Put plainly: Growth inhibition of human SK-MEL-28 cells assessed as growth percentage at 10 uM incubated for 48 hrs by sulforhodamine B assay relative to control. As to conditions: SK-MEL-28, 48 h, read-out: Activity. The essentials: as §3
A further test deals with SK-MEL-5. The test can be described thus: Growth inhibition of human SK-MEL-5 cells assessed as growth percentage at 10 uM incubated for 48 hrs by sulforhodamine B assay relative to control. The conditions noted are these: SK-MEL-5, 48 h, read-out: Activity. The gist of the method:
as §3

Another test has as its system UACC-257. The test can be described thus: Growth inhibition of human UACC257 cells assessed as growth percentage at 10 uM incubated for 48 hrs by sulforhodamine B assay relative to control. The conditions noted are these: UACC-257, 48 h, read-out: Activity. The gist of the method: as §3
A further test concerns UACC-62. Put plainly: Growth inhibition of human UACC62 cells assessed as growth percentage at 10 uM incubated for 48 hrs by sulforhodamine B assay relative to control. The conditions noted are these: UACC-62, 48 h, read-out: Activity. The essentials:
as §3

In another test the test system is OVCAR-3. Put plainly: Growth inhibition of human OVCAR3 cells assessed as growth percentage at 10 uM incubated for 48 hrs by sulforhodamine B assay relative to control. The conditions noted are these: OVCAR-3, 48 h, read-out: Activity. The essentials:
as §2

Another test relates to OVCAR-8. The test can be described thus: Growth inhibition of human OVCAR8 cells assessed as growth percentage at 10 uM incubated for 48 hrs by sulforhodamine B assay relative to control. As to conditions: OVCAR-8, 48 h, read-out: Activity. The gist of the method: as §3
The next test relates to NCI/ADR-RES. The test can be described thus: Growth inhibition of human NCI/ADR-RES cells assessed as growth percentage at 10 uM incubated for 48 hrs by sulforhodamine B assay relative to control. As to conditions: read-out: Activity. The essentials:
as §2

A further test has as its system RXF 393. Put plainly: Growth inhibition of human RXF393 cells assessed as growth percentage at 10 uM incubated for 48 hrs by sulforhodamine B assay relative to control. As to conditions: RXF 393, 48 h, read-out: Activity. The gist of the method: as §3
The test system of the next test is SN12C. The test can be described thus: Growth inhibition of human SN12C cells assessed as growth percentage at 10 uM incubated for 48 hrs by sulforhodamine B assay relative to control. As to conditions: read-out: Activity. The essentials: as §3
The next test relates to DU-145. Put plainly: Growth inhibition of human DU145 cells assessed as growth percentage at 10 uM incubated for 48 hrs by sulforhodamine B assay relative to control. As to conditions: DU-145, 48 h, read-out: Activity. The gist of the method: as §1
A further test concerns MDA-MB-231. Put plainly: Growth inhibition of human MDA-MB-231 cells assessed as growth percentage at 10 uM incubated for 48 hrs by sulforhodamine B assay relative to control. The conditions noted are these: MDA-MB-231, 48 h, read-out: Activity. The essentials: as §2

Take `CC1=C(C(=O)OCC(C)C)C(c2ccc3c(c2)OCO3)NC(=O)N1` (racemic): the growth at 10 µM amounted to 109% in the test with A549; 113% with K562; 96% in the test on HL-60(TB); 119% with COLO 205; 108% with HCC 2998; 105% with HCT-116. The growth at 10 µM came out at 101% with HCT-15; 105% in the test on HT-29; 104% in the test on KM12; 113% in the test on SW-620; 99.5% in the test with SF-295; 99.8% with U-251. Also, the growth at 10 µM was 96.5% in the test on LOX IMVI; 113% in the test with SK-MEL-28; 101% with SK-MEL-5; 103% in the test with UACC-257; 98.5% in the test with UACC-62; 117% in the test with OVCAR-3. Further, the growth at 10 µM was determined as 103% with OVCAR-8; 106% in the test on NCI/ADR-RES; 101% in the test with RXF 393; 105% in the test with SN12C; 109% in the test on DU-145; 106% with MDA-MB-231.
Regarding `CC(=O)C1=C(C)Nc2nc3ccccc3n2C1c1ccc2c(c1)OCO2` (racemic), the growth at 10 µM in the test on A549 is 99%; with K562 it was 82.9%; with HL-60(TB) it was 98.4%; with COLO 205 it was 114%; in the test with HCC 2998 it was 111%; with HCT-116, 98.9%. Besides, the growth at 10 µM with HCT-15 is 98.2%; with HT-29 it was 105%; in the test on KM12, 96.4%; with SW-620, 104%; in the test on SF-295, 103%; with U-251 it was 95.7%. Further, the growth at 10 µM was determined as 94.9% with LOX IMVI; 107% in the test with SK-MEL-28; 102% with SK-MEL-5; 111% with UACC-257; 94.4% with UACC-62; 105% in the test on OVCAR-3. In addition, the growth at 10 µM in the test with OVCAR-8 is 98.6%; in the test with NCI/ADR-RES, 102%; in the test on RXF 393 it was 108%; in the test on SN12C, 101%; with DU-145, 109%; with MDA-MB-231, 93.5%.
